Measured values published in PubChem BioAssay AID588830 (Broad Institute, 2011).
Active and inactive are the calls of the source.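 The calls were made as follows: active = fitted IC50 for falling signal at or below ten times the top tested dose; inconclusive = flat fit with 30 to 70% signal loss, or poor fit; inactive = the rest.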

Assay: short-term cytotoxicity in ldlA[mSR-BI] cells, dose response, cytotoxicity control for SR-BI HDL uptake inhibitor project, cell-based, CellTiter-Glo luminescence, 3 h, dry powder (AID 588830)
Conditions: ldlA[mSR-BI] CHO cells viability, CellTiter-Glo ATP, 3 h; at 30 µM (top of the series)
In short: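 Test system: ldlA[mSR-BI] cells, scavenger receptor B1-expressing line / Medium: PSG and 10% FCS in Ham's F12 / Dosing: 8-concentration series per compound, added by pin transfer / Timing: 3 h at 37 °C, then 10 min with reagent / Signal: luminescence of cellular ATP via Cell Titer Glo reagent / Measure: cytotoxicity IC50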

**Q.** With `C[C@H]1CN([C@@H](C)CO)C(=O)c2cc(NC(=O)Cc3cn(C)c4ccccc34)ccc2O[C@H]1CN(C)S(=O)(=O)c1ccc(F)cc1` as the compound, how does the activity change, negative = cytotoxicity read?
**A.** -1.92% (inactive)

Same assay, conditions: ldlA[mSR-BI] CHO cells viability, CellTiter-Glo ATP, 3 h; at 35 µM (top of the series)

**Q.** Which activity change, negative = cytotoxicity does the source give for `C[C@@H]1CN([C@H](C)CO)C(=O)c2cc(NC(=O)Cc3cn(C)c4ccccc34)ccc2O[C@H]1CN(C)C(=O)Nc1ccc(F)cc1` here?
**A.** 4.57% (inactive)

**Q.** Which activity change, negative = cytotoxicity does the source give for `C[C@H]1CN([C@@H](C)CO)C(=O)c2cc(NC(=O)Cc3cn(C)c4ccccc34)ccc2O[C@@H]1CN(C)S(=O)(=O)c1ccc(F)cc1` here?
**A.** 1.18% (inactive)

**Q.** Which activity change, negative = cytotoxicity does the source give for `C[C@H]1CN([C@@H](C)CO)C(=O)c2cccc(NC(=O)Nc3ccccc3)c2O[C@@H]1CN(C)Cc1ccc(Cl)c(Cl)c1` here?
**A.** -15.5% (inactive)

**Q.** Which activity change, negative = cytotoxicity does the source give for `O=C(Nc1ccc(-c2nc3ccc(NC(=O)c4ccccc4[N+](=O)[O-])cc3[nH]2)cc1)c1ccccc1[N+](=O)[O-]` here?
**A.** 6.32% (inactive)

**Q.** For `COc1ccc([C@H]2CC(=O)C=C(c3cccc4c3sc3ccccc34)C2)cc1OC`, which activity change, negative = cytotoxicity is on record?
**A.** -5.27% (inactive)

**Q.** For `CCOC(=O)Nc1cccc(NC(=O)c2cc(OC)cc(OC)c2)c1`, which activity change, negative = cytotoxicity is on record?
**A.** -7.68% (inactive)

**Q.** Which activity change, negative = cytotoxicity does the source give for `O=C(Nc1cccc(NC(=O)c2cc([N+](=O)[O-])ccc2Cl)n1)c1cc([N+](=O)[O-])ccc1Cl` here?
**A.** -7.2% (inactive)

**Q.** With `C[C@@H]1CN([C@H](C)CO)C(=O)c2cc(NC(=O)Cc3cn(C)c4ccccc34)ccc2O[C@H]1CN(C)S(C)(=O)=O` as the compound, how does the activity change, negative = cytotoxicity read?
**A.** 3.58% (inactive)

**Q.** Which activity change, negative = cytotoxicity does the source give for `COc1ccc(OC)c(CCNC(=O)c2ccc3c(c2)N(Cc2ccc(F)cc2)CCS3)c1` here?
**A.** -5.33% (inactive)

**Q.** For `O=C(Nc1ccccc1Cl)c1ccccc1NS(=O)(=O)c1ccccc1`, which activity change, negative = cytotoxicity is on record?
**A.** -1.11% (inactive)

**Q.** Which activity change, negative = cytotoxicity does the source give for `Cc1cc(C)n(CC(=O)NC2CCCc3c2cnn3-c2ccc(C)c(C)c2)n1` (configuration not stated) here?
**A.** -4.16% (inactive)

**Q.** Which activity change, negative = cytotoxicity does the source give for `C[C@H](CO)N1C[C@H](C)[C@H](CN(C)S(=O)(=O)c2ccc(F)cc2)Oc2ccc(NC(=O)Cc3cn(C)c4ccccc34)cc2C1=O` here?
**A.** -10% (inactive)

**Q.** With `CCc1cc2cc3c(cc2nc1SCC(=O)OC(C)C)OCO3` as the compound, how does the activity change, negative = cytotoxicity read?
**A.** -2% (inactive)

**Q.** For `COc1cccc(-c2csc(N3CCN(C(=S)Nc4cccc(Cl)c4)CC3)n2)c1`, which activity change, negative = cytotoxicity is on record?
**A.** -9.99% (inactive)

**Q.** With `C[C@@H]1CN([C@@H](C)CO)C(=O)c2cc(NC(=O)Cc3cn(C)c4ccccc34)ccc2O[C@@H]1CN(C)S(=O)(=O)c1ccc(F)cc1` as the compound, how does the activity change, negative = cytotoxicity read?
**A.** 2.84% (inactive)

**Q.** Which activity change, negative = cytotoxicity does the source give for `C[C@H]1CN([C@@H](C)CO)C(=O)c2cccc(NC(=O)Nc3ccccc3)c2O[C@@H]1CN(C)S(C)(=O)=O` here?
**A.** -1.01% (inactive)

**Q.** Which activity change, negative = cytotoxicity does the source give for `O=C(Nc1ccc(-c2nc3cc(NC(=O)c4ccc(NC(=O)c5cccc6ccccc56)cc4)ccc3[nH]2)cc1)c1ccc(NC(=O)c2cccc3ccccc23)cc1` here?
**A.** 2.1% (inactive)

**Q.** For `Cc1ccccc1NC(=O)NCC1CCN(c2ccc(S(=O)(=O)N3CCOCC3)cc2)CC1`, which activity change, negative = cytotoxicity is on record?
**A.** -8.7% (inactive)

**Q.** With `C[C@H]1CN([C@@H](C)CO)C(=O)c2cccc(NC(=O)Nc3ccc(F)cc3)c2O[C@@H]1CN(C)Cc1ccc(Cl)c(Cl)c1` as the compound, how does the activity change, negative = cytotoxicity read?
**A.** -26.7% (inactive)

**Q.** Which activity change, negative = cytotoxicity does the source give for `Nc1ccc(C(=O)Nc2ccc(-c3nc4ccc(NC(=O)c5ccc(N)cc5)cc4[nH]3)cc2)cc1` here?
**A.** 7.17% (inactive)

**Q.** Which activity change, negative = cytotoxicity does the source give for `CC(OC(=O)c1cccc(NS(C)(=O)=O)c1)C(=O)Nc1ccc(N2CCOCC2)cc1` (configuration not stated) here?
**A.** -7.82% (inactive)

**Q.** For `C[C@@H]1CN([C@H](C)CO)C(=O)c2cc(NC(=O)Cc3cn(C)c4ccccc34)ccc2O[C@H]1CN(C)S(=O)(=O)c1ccccc1`, which activity change, negative = cytotoxicity is on record?
**A.** 1.08% (inactive)

**Q.** For `C[C@H]1CN([C@@H](C)CO)C(=O)c2cccc(NC(=O)Nc3ccccc3)c2O[C@@H]1CN(C)Cc1ccccc1`, which activity change, negative = cytotoxicity is on record?
**A.** 0.984% (inactive)

**Q.** Which activity change, negative = cytotoxicity does the source give for `C[C@H](CO)N1C[C@H](C)[C@H](CN(C)S(=O)(=O)c2ccc(F)cc2)Oc2ccc(NS(C)(=O)=O)cc2C1=O` here?
**A.** -6.43% (inactive)

**Q.** For `C[C@@H]1CN([C@H](C)CO)C(=O)Cc2cc(NC(=O)Cc3cn(C)c4ccccc34)ccc2O[C@H]1CN(C)S(=O)(=O)c1ccc(F)cc1`, which activity change, negative = cytotoxicity is on record?
**A.** 1.4% (inactive)

**Q.** For `CC(C)OCCCNC(=O)c1ccc(C2SCC(=O)N2Cc2ccco2)cc1` (configuration not stated), which activity change, negative = cytotoxicity is on record?
**A.** -4.74% (inactive)

**Q.** For `Cc1cc(SC(C)C(=O)Nc2ncc(Cl)cc2Cl)nc2ccccc12` (configuration not stated), which activity change, negative = cytotoxicity is on record?
**A.** -10.7% (inactive)

**Q.** Which activity change, negative = cytotoxicity does the source give for `C[C@H](CO)N1C[C@H](C)[C@@H](CN(C)S(=O)(=O)c2ccc(F)cc2)Oc2ccc(NC(=O)Cc3cn(C)c4ccccc34)cc2C1=O` here?
**A.** -0.528% (inactive)

**Q.** With `CC(C)(C)NC(=O)N1CCN(c2ncccc2C(F)(F)F)CC1` as the compound, how does the activity change, negative = cytotoxicity read?
**A.** -3.5% (inactive)

**Q.** For `O=C(Nc1cc(Cl)ccc1Cl)c1cc(Br)ccc1NS(=O)(=O)c1ccc(Cl)c([N+](=O)[O-])c1`, which activity change, negative = cytotoxicity is on record?
**A.** -11.2% (inactive)

**Q.** Which activity change, negative = cytotoxicity does the source give for `C[C@H](CO)N1C[C@H](C)[C@H](CN(C)S(=O)(=O)c2ccc(F)cc2)Oc2ccc(NC(=O)CCC(F)(F)F)cc2C1=O` here?
**A.** -1.99% (inactive)
